Published values pooled from the literature.
Protocols differ between the studies behind these lines. Converted amounts (≈) assume the structure as drawn.
PIP4K2C: Phosphatidylinositol 5-phosphate 4-kinase type-2 gamma (PIP4K2C, Homo sapiens, UniProt Q8TBX8)
LCK: Tyrosine-protein kinase Lck (LCK, Homo sapiens, UniProt P06239)
MAP3K10: Mitogen-activated protein kinase kinase kinase 10 (MAP3K10, Homo sapiens, UniProt Q02779)

COc1cc(/C=N/NC(=S)NN=Cc2ccc([N+](=O)[O-])o2)ccc1Oc1ccnc2cc(Cl)ccc12
IC20 (Aldo-keto reductase family 1 member B1 (AKR1B1, Homo sapiens, UniProt P15121); enzyme activity, inhibitor): 1.65 µg/mL (≈ 3.14 µM)

CCCCC(=O)Nc1ccc(-c2ccc3ncn(CCF)c(=O)c3c2)cn1
inhibition (PIP4K2C; binding, competition with immobilised ligand; 0.5 µM): 97.5%

C#Cc1cnc(Nc2ccnc(CO)c2)nc1Nc1ccccc1S(C)(=O)=NC#N (stereo not shown)
remaining activity (LCK; enzyme activity, inhibitor; 1 µM): 14.6%

CCCCC(=O)Nc1ccc(-c2ccc3ncn(CCC)c(=O)c3c2)cn1
remaining binding (Dual specificity mitogen-activated protein kinase kinase 4 (MAP2K4, Homo sapiens, UniProt P45985); binding, competition with immobilised ligand; 0.5 µM): 100%

N[C@@H](CC(=O)O)C(=O)O
ΔTm (Electrogenic aspartate/glutamate antiporter SLC25A13, mitochondrial (SLC25A13, Homo sapiens, UniProt Q9UJS0); thermal stability, DSF; 1 mM): ~3 °C

COc1cccc2c(N3CCC(CCP(=O)(O)O)CC3)ncnc12
residence time (Ectonucleotide pyrophosphatase/phosphodiesterase family member 1 (ENPP1, Homo sapiens, UniProt P22413); binding, SPR): 8.73 min

CNC(=O)c1ccccc1Nc1nc(Nc2ccc(CO)cc2)ncc1Cl
remaining activity (LCK; enzyme activity, inhibitor; 1 µM): 1.89%

CCCC(=O)Nc1ccc(-c2ccc3ncn(CCC)c(=O)c3c2)cn1
inhibition (PIP4K2C; binding, competition with immobilised ligand; 0.5 µM): 99.5%

CS(=O)(=NC#N)c1ccccc1Nc1nc(Nc2ccnc(CO)c2)ncc1Cl (stereo not shown)
remaining activity (LCK; enzyme activity, inhibitor; 1 µM): 41%

COc1ccc2oc(-c3ccc4nc(N)oc4c3)c/c(=N\c3ccccc3NC(=O)CCN)c2c1
remaining binding (Serine/threonine-protein kinase 38 (STK38, Homo sapiens, UniProt Q15208); binding; 1 µM): 104%

Cc1cc(O)c(-c2ccc([C@@H](C)CN(C)C)cc2)c2c1[nH]c(=O)c1sccc12
inhibition (MAP3K10; enzyme activity, inhibitor; 0.1 µM): -11.7%

C#Cc1cc(-c2cc(Nc3nc(N[C@@H](C)c4ccc(F)cn4)ncc3Cl)n[nH]2)ccc1C=O
inhibition (MAP3K10; enzyme activity, inhibitor; 0.2 µM): 54.5%

C1=C/COCc2cc(ccc2OCCN2CCCC2)Nc2nccc(n2)-c2cccc(c2)COC/1
remaining binding (Proto-oncogene tyrosine-protein kinase receptor Ret (RET, Homo sapiens, UniProt P07949, V804M); binding; 0.1 µM): 84%
